Results: ChEMBL document CHEMBL1150651, “Cholestane glycosides from the bulbs of Ornithogalum thyrsoides and their cytotoxic activity against HL-60 leukemia cells” (J Nat Prod, 2002)
≈ marks a conversion by molar mass, not a printed value.

test system: HL-60; assay: Cytotoxicity against human HL60 cells after 72 hrs by MTT assay; format: functional, cell-based; settings: HL-60, 72 h
How it was run: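 HL-60 cells (JCRB 0085) grown in RPMI 1640 with heat-inactivated 10% FBS, L-glutamine, penicillin and streptomycin. Seeded at 4 × 10^4 cells/mL and preincubated 24 h at 37 °C in 5% CO2. Sample added in EtOH-H2O (1:1) at final 0.00001-10 µg/mL; vehicle in control wells. After 72 h, MTT (5 mg/mL in PBS) added for 4 h. Formazan dissolved in DMSO, absorbance read at 550 nm.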

SMILES | IC50 [µg/mL]
CC(=O)O[C@H]1[C@H](O[C@H]2C[C@H]3[C@@H]4CC=C5C[C@@H](O[C@@H]6O[C@H](CO[C@@H]7O[C@H](CO)[C@@H](O)[C@H](O)[C@H]7O)[C@@H](O)[C@H](O)[C@H]6O)CC[C@]5(C)[C@H]4CC[C@]3(C)[C@@]2(O)[C@H](C)C(=O)CCC(C)C)OC[C@H](O)[C@@H]1O[C@@H]1OC[C@@H](O)[C@H](O)[C@H]1O | > 10
CC(=O)O[C@H]1[C@H](O[C@H]2C[C@H]3[C@@H]4CC=C5C[C@@H](O[C@@H]6O[C@H](CO)[C@@H](O)[C@H](O)[C@H]6O)CC[C@]5(C)[C@H]4CC[C@]3(C)[C@@]2(O)[C@H](C)C(=O)CCC(C)C)OC[C@H](O)[C@@H]1O[C@@H]1OC[C@@H](O)[C@H](O)[C@H]1O | 0.013 (≈ 0.0144 µM)
COc1cc(C(=O)O[C@H]2[C@H](O[C@@H]3[C@@H](OC(C)=O)[C@H](O[C@H]4C[C@H]5[C@@H]6CC=C7C[C@@H](O[C@@H]8O[C@H](CO[C@@H]9O[C@H](CO)[C@@H](O)[C@H](O)[C@H]9O)[C@@H](O)[C@H](O)[C@H]8O)CC[C@]7(C)[C@H]6CC[C@]5(C)[C@@]4(O)[C@H](C)C(=O)CCC(C)C)OC[C@@H]3O)OC[C@@H](O)[C@@H]2O)cc(OC)c1OC | 0.7 (≈ 0.557 µM)
COc1ccc(C(=O)O[C@H]2[C@H](O[C@@H]3[C@@H](OC(C)=O)[C@H](O[C@H]4C[C@H]5[C@@H]6CC=C7C[C@@H](O[C@@H]8O[C@H](CO[C@@H]9O[C@H](CO)[C@@H](O)[C@H](O)[C@H]9O)[C@@H](O)[C@H](O)[C@H]8O)CC[C@]7(C)[C@H]6CC[C@]5(C)[C@@]4(O)[C@H](C)C(=O)CCC(C)C)OC[C@@H]3O)OC[C@@H](O)[C@@H]2O)cc1OC | 0.81 (≈ 0.66 µM)
COc1cc(C(=O)O[C@H]2[C@H](O[C@@H]3[C@@H](OC(C)=O)[C@H](O[C@H]4C[C@H]5[C@@H]6CC=C7C[C@@H](O[C@@H]8O[C@H](CO)[C@@H](O)[C@H](O)[C@H]8O)CC[C@]7(C)[C@H]6CC[C@]5(C)[C@@]4(O)[C@H](C)C(=O)CCC(C)C)OC[C@@H]3O)OC[C@@H](O)[C@@H]2O)cc(OC)c1OC | 0.00016 (≈ 0.000146 µM)
COc1ccc(C(=O)O[C@H]2[C@H](O[C@@H]3[C@@H](OC(C)=O)[C@H](O[C@H]4C[C@H]5[C@@H]6CC=C7C[C@@H](O[C@@H]8O[C@H](CO)[C@@H](O)[C@H](O)[C@H]8O)CC[C@]7(C)[C@H]6CC[C@]5(C)[C@@]4(O)[C@H](C)C(=O)CCC(C)C)OC[C@@H]3O)OC[C@@H](O)[C@@H]2O)cc1OC | 0.00013 (≈ 0.000122 µM)
CC(C)CCC(=O)[C@@H](C)[C@@]1(O)[C@@H](O[C@@H]2OC[C@H](O)[C@H](O)[C@H]2O)C[C@H]2[C@@H]3CC=C4C[C@@H](O[C@@H]5O[C@H](CO)[C@@H](O)[C@H](O)[C@H]5O)CC[C@]4(C)[C@H]3CC[C@@]21C | 0.12 (≈ 0.165 µM)
